Data set [1] deals with Rattus norvegicus. The experiment in a line: Biodistribution in the blood of rat, 15 min after administration. The format is ADME, organism-based. To be noted: in vivo, 0.25 h. The procedure, abridged:
(§1)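 Male Sprague-Dawley rats (200-300 g) under ether anesthesia were given the 99mTc complex (0.5-20 μCi in 0.2 mL saline) iv via the femoral vein. Organs were taken at 2 or 15 min. Uptake is reported as % dose/organ, found by comparing tissue radioactivity with dilutions of the injected dose.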

Data set [2] has as its system Rattus norvegicus. Kind of data set: Biodistribution in the muscle of rat, 15 min after administration. The format is ADME, organism-based, Muscle tissue. To be noted: in vivo, 0.25 h. The procedure, abridged:
as §1

Data set [3] concerns Rattus norvegicus. The experiment in a line: Biodistribution in the brain blood of rat, 2 min after administration. The class given is ADME, organism-based. To be noted: in vivo. Summed up: (§2)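 Rats (male Sprague-Dawley, 200-300 g) received the 99mTc complex iv (femoral vein, ether anesthesia; 0.5-20 μCi in 0.2 mL saline) and were sampled at 2 or 15 min. % dose/organ was converted to % dose/gram using mean organ weights (brain 1.65 g, blood 18 g). Brain:blood ratio was taken from these % dose/gram values.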

The subject of data set [4] is Rattus norvegicus. Kind of data set: Biodistribution in the kidneys of rat, 15 min after administration. The class given is ADME, organism-based, Kidney. Conditions: in vivo, 0.25 h. The procedure, abridged: as §1
Data set [5] concerns Rattus norvegicus. Kind of data set: Biodistribution in the blood of rat, 2 min after administration. The format is ADME, organism-based. To be noted: in vivo. The procedure, abridged: as §1
The subject of data set [6] is Rattus norvegicus. The experiment in a line: Biodistribution in the thyroid of rat, 15 min after administration. The class given is ADME, organism-based, Thyroid gland. To be noted: in vivo, 0.25 h. Summed up: as §1
Data set [7] concerns Rattus norvegicus. Kind of data set: Biodistribution in the lungs of rat, 2 min after administration. The format is ADME, organism-based, Lung. Conditions: in vivo. The procedure, abridged:
as §1

Data set [8] deals with Rattus norvegicus. Kind of data set: Biodistribution in the stomach of rat, 2 min after administration. To be noted: in vivo. The format is ADME, organism-based. The procedure, abridged:
as §1

For data set [9], the system named is Rattus norvegicus. The experiment in a line: Biodistribution in the skin of rat, 2 min after administration. The format is ADME, organism-based, Zone of skin. Conditions: in vivo. The procedure, abridged:
as §1

Data set [10] relates to Rattus norvegicus. Kind of data set: Biodistribution in the muscle of rat, 2 min after administration. The class given is ADME, organism-based, Muscle tissue. To be noted: in vivo. Summed up: as §1
Data set [11] has as its system Rattus norvegicus. Kind of data set: Biodistribution in the kidneys of rat, 2 min after administration. Conditions: in vivo. The class given is ADME, organism-based, Kidney. The procedure, abridged: as §1
The subject of data set [12] is Rattus norvegicus. Kind of data set: Biodistribution in the spleen of rat, 2 min after administration. The class given is ADME, organism-based. Conditions: in vivo. The procedure, abridged:
as §1

Data set [13] has as its system Rattus norvegicus. The experiment in a line: Biodistribution in the heart of rat, 15 min after administration. The class given is ADME, organism-based. Conditions: in vivo, 0.25 h. Summed up:
as §1

The subject of data set [14] is Rattus norvegicus. Kind of data set: Biodistribution in the spleen of rat, 15 min after administration. The class given is ADME, organism-based. To be noted: in vivo, 0.25 h. Summed up: as §1
For data set [15], the system named is Rattus norvegicus. Kind of data set: Biodistribution in the liver of rat, 15 min after administration. The class given is ADME, organism-based. Conditions: in vivo, 0.25 h. The procedure, abridged: as §1
Data set [16] has as its system Rattus norvegicus. Kind of data set: Biodistribution in the lungs of rat, 15 min after administration. The class given is ADME, organism-based, Lung. Conditions: in vivo, 0.25 h. The procedure, abridged: as §1
Data set [17] concerns Rattus norvegicus. The experiment in a line: Biodistribution in the brain blood of rat, 15 min after administration. Conditions: in vivo, 0.25 h. The format is ADME, organism-based. The procedure, abridged: as §2
Data set [18] concerns Rattus norvegicus. Kind of data set: Biodistribution in the skin of rat, 15 min after administration. To be noted: in vivo, 0.25 h. The class given is ADME, organism-based, Zone of skin. The procedure, abridged: as §1
Data set [19] deals with Rattus norvegicus. Kind of data set: Biodistribution in the brain of rat, 15 min after administration. The class given is ADME, organism-based. Conditions: in vivo, 0.25 h. The procedure, abridged: as §1
Data set [20] relates to Rattus norvegicus. Kind of data set: Biodistribution in the thyroid of rat, 2 min after administration. The format is ADME, organism-based, Thyroid gland. Conditions: in vivo. Summed up:
as §1

Data set [21] relates to Rattus norvegicus. The experiment in a line: Biodistribution in the stomach of rat, 15 min after administration. The format is ADME, organism-based. To be noted: in vivo, 0.25 h. The procedure, abridged: as §1
Data set [22] relates to Rattus norvegicus. The experiment in a line: Biodistribution in the heart of rat, 2 min after administration. The class given is ADME, organism-based. Conditions: in vivo. The procedure, abridged:
as §1

Values joined by “and” are separate entries in the source; they are usually repeats but may differ in a detail not shown here. Equal entries are not always repeated.

As to “(Syn-isomer) 99mTc-2,3-bis(2-thioacetamido)propanate”, the Biodistribution in the data set with Rattus norvegicus [1] is 2.04%; with Rattus norvegicus [2] it was 18.1%; in the data set on Rattus norvegicus [3], 5.33%; in the data set with Rattus norvegicus [4], 2.22%; in the data set on Rattus norvegicus [5] it was 5.37% and 2.46%; with Rattus norvegicus [6], 0.07%. The Biodistribution with Rattus norvegicus [7] was 9.18% and 2.77%; in the data set with Rattus norvegicus [8], 1.85%; in the data set with Rattus norvegicus [9], 9.18%; in the data set on Rattus norvegicus [10], 8.43%; with Rattus norvegicus [11], 7.8%; with Rattus norvegicus [12] it was 0.7%. Moreover, the Biodistribution with Rattus norvegicus [13] is on record as 0.43%; with Rattus norvegicus [14], 0.79%; in the data set with Rattus norvegicus [15] it was 18.6%; in the data set with Rattus norvegicus [16] it was 3.38%; in the data set on Rattus norvegicus [17], 5.82%; in the data set on Rattus norvegicus [18], 15.7%. The Biodistribution in the data set with Rattus norvegicus [19] was 1.08%; in the data set on Rattus norvegicus [20] it was 0.22%; in the data set on Rattus norvegicus [21] it was 4.51%; with Rattus norvegicus [22] it was 2.46%.
